Drawing on the array DNA melting data of Ke et al. (doi:10.1101/2024.01.08.574731), this text covers folding enthalpy and Tm for 37 sequences.

Data set [1] can be described thus: folding enthalpy; higher = less favourable; fluorescence melt of hairpins on a sequencing array, two-state fit. Particulars: sodium 0.088 M. An outline of the steps:
(§1)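 With Cy3 and quencher oligos annealed, library hairpins on a sequenced MiSeq flow cell were imaged for Cy3 fluorescence in 50 mM Na-HEPES pH 8.0, 25 mM NaCl, in 2.5 °C steps up to 60 °C. Melting temperature and folding enthalpy were derived from bootstrapped two-state fits of signals normalised to pre-quench Cy3 and to control constructs. Four replicates were combined by inverse variance, with fitted temperatures raised by 9.35 °C to match UV melts.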

Data set [2] in a line: melting temperature; fluorescence melt of hairpins on a sequencing array, two-state fit, raised by 9.35 °C to match UV melts. To be noted: sodium 0.088 M. The method, boiled down: as §1

Consider GGTTACACGAAAGTGACC (((..(((....)))))), for which the folding enthalpy in data set [1] is -16.6 kcal/mol. For the same sequence, the Tm in data set [2] amounted to 35.5 °C.
Take GTCCCCGAAAGGGTAGAC ((((((....)))..))): the folding enthalpy in data set [1] is -16.1 kcal/mol. For the same sequence, the Tm in data set [2] was found to be 40.6 °C.
As for GATCCAGAACTGGATC ((((((....)))))), in data set [1], the folding enthalpy is -37.6 kcal/mol. The Tm in data set [2] worked out at 56.4 °C.
Regarding GGGGAAGGAAACTTCCCC (((((((....))))))), in data set [1], the folding enthalpy is -30.4 kcal/mol. Also, the Tm in data set [2] turned out to be 65 °C.
For the sequence GGGCGGCGAAAGCCCCC (((.(((....)))))), the folding enthalpy in data set [1] was -17.3 kcal/mol. The Tm in data set [2] stood at 65.6 °C.
With GCAGACCGAAAGGTTTGC (((.(((....))).))), the folding enthalpy in data set [1] is -41.6 kcal/mol. For the same sequence, the Tm in data set [2] is 63.4 °C.
Regarding GCACGGCGAAAGCCAAGC ((..(((....)))..)), the folding enthalpy in data set [1] was -15.4 kcal/mol. The Tm in data set [2] amounted to 46.6 °C.
For GCCTGGCGAAAGCCACGC ((.((((....)))).)) the same measures were -16.9 kcal/mol and 49 °C.
For GGTGGGCGAAAGCCGACC (((.(((....))).))), the folding enthalpy in data set [1] is -19.6 kcal/mol. In data set [2], the Tm was 61.9 °C.
In the case of GAAGCCGAAAGGCAGTTC ((((((....)))..))), the folding enthalpy in data set [1] is -9.04 kcal/mol. Moreover, the Tm in data set [2] was determined as 30 °C.
Turning to GCTGCGCGAAAGCTCTGC ((.(.((....)).).)), the folding enthalpy in data set [1] was -18.2 kcal/mol. Further, the Tm in data set [2] is 42.3 °C.
For GGGCCCCGAAAGGGACCC (((.(((....))).))) the same measures were -26 kcal/mol and 69 °C.
Turning to GGTAACCGAAAGGTCACC (((.(((....))).))), the folding enthalpy in data set [1] is -25 kcal/mol. The Tm in data set [2] came to 48.2 °C.
As for GTCTGTGGAAACACAAAC ((.((((....)))).)), the folding enthalpy in data set [1] was -12.3 kcal/mol. Moreover, the Tm in data set [2] came to 28.1 °C.
Turning to GTGCTTGGAAACAAGCAC (((((((....))))))), the folding enthalpy in data set [1] was -38.7 kcal/mol. Besides, the Tm in data set [2] came to 68.1 °C.
For the sequence GCGCTCGAAAGAGACCGC ((((((....)))..))), the folding enthalpy in data set [1] is -21.8 kcal/mol. For the same sequence, in data set [2], the Tm came to 44.9 °C.
Take GTCTCGAAAGAGAC (((((....))))): the folding enthalpy in data set [1] was -24.8 kcal/mol. The Tm in data set [2] came to 60.5 °C.
The matching figures for GATCCAGCGGTGGATC ((((((....)))))): -44.3 kcal/mol and 50.8 °C.
Turning to GATCGCGAGTGCGATC ((((((....)))))), the folding enthalpy in data set [1] was -33.8 kcal/mol. Also, in data set [2], the Tm turned out to be 66.3 °C.
On to GCTCCGCCGAAAGGCAGC (((..(((....)))))), for which the folding enthalpy in data set [1] is -9.89 kcal/mol. In addition, the Tm in data set [2] worked out at 35.1 °C.
GATCGATGCATCGATC ((((((....)))))): the folding enthalpy in data set [1] is -46.9 kcal/mol. Further, the Tm in data set [2] amounted to 59.7 °C.
With GAAGCCGAAAGGCTCTTC ((((((....)))..))), the folding enthalpy in data set [1] was -20.8 kcal/mol. Moreover, the Tm in data set [2] stood at 56.6 °C.
The matching figures for GATCACTAGGTGATC ((((((...)))))): -40.9 kcal/mol and 55.2 °C.
Regarding GTACGTGGAAACGCGTAC (((((.(....).))))), in data set [1], the folding enthalpy is -32.2 kcal/mol. Moreover, in data set [2], the Tm amounted to 52.7 °C.
As to GCGCCGCGAAAGCGCTGC ((..(((....)))..)), the folding enthalpy in data set [1] is -15.6 kcal/mol. Besides, the Tm in data set [2] came to 61.1 °C.
For GGATGCGAAAGCAGTTCC ((((((....)))..))), the folding enthalpy in data set [1] was -14.3 kcal/mol. Further, the Tm in data set [2] came to 36 °C.
Take GCAGCCGAAAGGCATTGC ((((((....)))..))): the folding enthalpy in data set [1] is -15.6 kcal/mol. Also, in data set [2], the Tm was determined as 41.5 °C.
The matching figures for GGAGTTGGAAACGACTCC (((((.(....).))))): -23.2 kcal/mol and 54.9 °C.
As to GTGCGGGGAAACCCACAC (((.(((....))).))), the folding enthalpy in data set [1] was -37.9 kcal/mol. Besides, the Tm in data set [2] came out at 51.6 °C.
In the case of GCTATGCGAAAGCCTTGC ((.(.((....)).).)), the folding enthalpy in data set [1] was -12.7 kcal/mol. Besides, the Tm in data set [2] was determined as 30 °C.
For GGGCCAGGAAACCGGCCC (((((.(....).))))), the folding enthalpy in data set [1] is -33.2 kcal/mol. The Tm in data set [2] is 64 °C.
For GAAAATCCGAAAGGATTC (((..(((....)))))) the same measures were -11.8 kcal/mol and 33.4 °C.
Consider GATCTCTGTAGAGATC ((((((....)))))), for which the folding enthalpy in data set [1] is -44.1 kcal/mol. In addition, the Tm in data set [2] is 56.5 °C.
For GACTGTGGAAACATAGTC ((((.((....)).)))) the same measures were -28.5 kcal/mol and 45.2 °C.
With CGTCCGGAAACGGTGACG ((((((....)))..))), the folding enthalpy in data set [1] was -21.9 kcal/mol. Also, the Tm in data set [2] worked out at 41 °C.
Consider CCTCTGAAAAGAGG (((((....))))), for which the folding enthalpy in data set [1] was -20.4 kcal/mol. Moreover, the Tm in data set [2] was found to be 48.7 °C.
On to GTAAGAGGAAACTCTTGC (.(((((....))))).), for which the folding enthalpy in data set [1] is -25 kcal/mol. The Tm in data set [2] came out at 38.7 °C.
